Experimental data from the EternaBench riboswitch data.

Tested on: MS2 coat protein
Experiment: apparent Kd, MS2 coat protein; higher = weaker binding; RNA-MaP array
Summary of the method: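 Apparent Kd values come from the median of binding-curve fits to single clusters. To obtain them, designed RNAs transcribed on an Illumina sequencing chip from sequenced DNA templates were incubated at room temperature with fluorescently labeled MS2 coat protein at 1.5 nM to 3 μM, with or without input ligand, for 0.8–1.5 h at the lowest and 10–20 min at the highest concentrations. Designs measured on fewer than 10 clusters were excluded.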

[1] = designed as: OFF switch for flavin mononucleotide, no ligand
[2] = ligand present: flavin mononucleotide, designed as: OFF switch for flavin mononucleotide
[3] = designed as: ON switch for flavin mononucleotide, no ligand
[4] = ligand present: flavin mononucleotide, designed as: ON switch for flavin mononucleotide
[5] = designed as: ON switch for theophylline, no ligand
[6] = ligand present: theophylline, designed as: ON switch for theophylline

Sequence | apparent Kd [1] [µM] | apparent Kd [2] [µM] | apparent Kd [3] [µM] | apparent Kd [4] [µM] | also measured
CCGGAAUUGCAGGAUAUACGCAAACCACAUGCUGUAGAAGGGCAAACAUGAGGAUCACCCAUGUGGUCGAGCAG | 0.0134 | 0.0179 |  |  | 
CAAUGGACGGUAGGAUAUGUACUAGAGAAGCAGACAGAAGGACCUAGUCCGACAUGAGGAUCACCCAUGUGAAACCCGGUCCAG | 0.00683 | 0.00644 |  |  | 
AUCUGGUUACAAGGAUAUCCAAUGUAAACAAUAGGAGAAGGAGUGAAAAGACCUAGGAAAACAUGAGGAUCACCCAUGUAAUUA |  |  | 0.111 | 0.0391 | 
UUCGACCACGAGAAGGUGACGAAGGCCGAUUGUCAAGGAUAUCGACACAUGAGGAUCACCCAUGUCAGAGCGGGACUAACUAAA |  |  | 0.0226 | 0.0128 | 
UACUUUGUAUGCAAGGAUAUCCAGGAUUCUACAUGAGGAUCACCCAUGUCAAAUACUAUGCAACGGGAGAAGGUGCAUAACAUCAU |  |  | 0.0165 | 0.0122 | 
AGUAAAGUAGAAGGAUAUCACGAACAUGAGGAUCACCCAUGUUAAGAUCGGCGUGAGACAACAGAUGAGAAGGACUAAUAUGCU | 0.0109 | 0.0102 |  |  | 
AAAUUACACGAGAAGGGCAGUGAAUAUCUGUCUGCAGGAUAUCGCUACAUGAGGAUCACCCAUGUUUUCAGUAGUACUAGCGAA | 0.00974 | 0.00906 |  |  | 
ACUUGACAUGAGGAUCACCCAUGUGAUCCGUCAUUAGGAUAUCGAAGGUAUAUCACGCCUCGAGAAGGAAUAGCGG |  |  | 0.361 | 0.0655 | 
UCCAGACAUGAGGAUCACCCAUGUUCAUGCCUCGGAGGAUAUCUAUGGGUGGAGGACUUUAGAGAAGGCCGAUCCG |  |  | 0.674 | 0.458 | 
AUAGGGCGACAGAAGGGCAGUGCACGCAUUGCUGCAGGAUAUGUGGUCCACAUGAGGAUCACCCAUGUAGUAAUAUCUUGUAGU |  |  | 0.104 | 0.0712 | 
AACAAGGACAGAGGAUAUAUCAACAUUGAAGUAAUAGAAGGCUGAGAGAAUGAGACUCAUAAACAUGAGGAUCACCCAUGUAAC | 0.0822 | 0.0814 |  |  | 
CCUAUCAAACGAGGAUAUGUGCGGACAAGAAACACAGAAGGCGAACCACAUGAGGAUCACCCAUGUACGAAGACAAAGCAAGAA |  |  | 0.0227 | 0.0145 | 
CGUAAUGCACUAGGAUAUGUUGUAUAUACAACGACAGAAGGAGUUCCACAUGAGGAUCACCCAUGUCCAAACCAAUACUCAUCG |  |  | 0.0782 | 0.064 | 
GGGCCACAUAAGAAGGUGAGCCACAGCGGCGUUCAAGGAUAUUAUAGGUAACCCACCAGACAUGAGGAUCACCCAUGUAGUGUC |  |  | 0.0367 | 0.0252 | 
UAAAGAUGUGCAGGAUAUUAGAAACGGCGGGAACUUAAAUUCAAACAUGAGGAUCACCCAUGUAAUAAGAAGGGCAAACUAAGA | 0.0159 | 0.0206 |  |  | 
AGUUUUAUCGUGUAGGAUAUGGGAUAAUCAACAUGAGGAUCACCCAUGUCAUGAGUGACAAGCGACCAGAAGGACACCAAUACAAC |  |  | 0.4 | 0.0558 | 
ACUAUUCAUUAUGGCACAUGAGGAUCACCCAUGUAGUGCGAACAGGAUAUACAAAAGAAUGUCAAGUAGAAGGGUUCCAGGUUC |  |  | 0.028 | 0.0198 | 
GGUUAACAUGAGGAUCACCCAUGUCUUGAUACCAGUCGUUAUCUUGACCCUUGGCAGCAAGAUGACCGUUAGCAGCCGUCUUCUC |  |  |  |  | apparent Kd [5]: 0.0132 µM; apparent Kd [6]: 0.0195 µM
UUCUGGCCGCAGAAGGAGGAUCUGGUUGAAAUCCUAGGAUAUGCAUCUAACCACUGGUCCACAUGAGGAUCACCCAUGUCAGAC | 0.0163 | 0.0124 |  |  | 
CCAGUUGACUAGAAGGCAAUACGGAUAAAGUAACUGACCACAUGAGGAUCACCCAUGUAUCCCAUUGAGGAUAUAGCAUUAAGU | 0.0442 | 0.0258 |  |  | 
GGGAUGUUAGGAUAUGCUGGUUAAAAGAGAUUAAUACUCUAGCAGAAGGAACAUGAGGAUCACCCAUGUAGACA | 0.0106 | 0.0264 |  |  | 

Sequence | apparent Kd [1] [µM] | apparent Kd [2] [µM] | apparent Kd [3] [µM] | apparent Kd [4] [µM] | also measured
AGUUGAGGAGGAUAUACAUGAGGAUCACCCAUGUGACUGUGUCUGUUGCGCUGGAUCGGUAGAAGGCCUUAGUA | 0.0122 | 0.0164 |  |  | 
UCCACACAUGAGGAUCACCCAUGUUGAGAUACCAGUAAACCAAAAUACCCUUGGCAGCUCCUACGCUCUUACAGCGGGAAUAUCC |  |  |  |  | apparent Kd [5]: 0.0158 µM; apparent Kd [6]: 0.0231 µM
ACGGGAGCAGAAGGAUAUAGGGUAGGUAUUAGACUAGAAGGACUCUUACAUGAGGAUCACCCAUGUAGUUCAGAAUGGGAAAUC |  |  | 0.0455 | 0.0404 | 
AUUCGGUCAGGAUAUAGCGCACGCCGACGAACAUGUGGCGGCUAGAAGGGACAUGAGGAUCACCCAUGUCGGGC | 0.00841 | 0.0107 |  |  | 
GCAGGCGUUAAGAAGGUUCUCCCACAUGAGGAUCACCCAUGUUGACAUGCUAGAGUCAUUACAAGAAAGGAUAUUAGCGAAUUG |  |  | 0.114 | 0.0258 | 
GAAAUAUAGUCAGGAUAUCAGGACAUGAGGAUCACCCAUGUACUGAAUGGGCUGGUGAAAAGAGAUGAGAAGGGACACACUAGA | 0.00623 | 0.00578 |  |  | 
UUGUUUAGGAUAGGAUAUAGGUCUAAAAGUGAGUCGGACAUGAGGAUCACCCAUGUGGGUGCGAUCUAGAAGGAUCCGCCGCGG | 0.754 | 0.269 |  |  | 
AAUCCUAAUGUCAGGAUAUUGCAGAAGCCAGAACACAAGAAGGGACAUGAGGAUCACCCAUGUAUAGUCACAUA | 0.0224 | 0.0591 |  |  | 
CGGAAACAAGUAGGAUAUCACUUGAAUGUACAUGAGGAUCACCCAUGUUCCUUACGGCCGCGUUUUGAGAAGGACUAUUCAAAA | 0.0176 | 0.015 |  |  | 
UCUAAACAUGAGGAUCACCCAUGUGAUUUACUCGCAGGAUAUGAGAGCUUGCACACGCAAUCAGAAGGGCGUCGAA |  |  | 0.0367 | 0.0287 | 
CCAGCUCUAUAGGAUAUUCUUGAUGAAGACACGGAAGAAGGAUAGACAUGAGGAUCACCCAUGUCCUUACAUGU | 0.0194 | 0.0173 |  |  | 
UAAUGCAUAACAUGAGGAUCACCCAUGUAGUAAAAUGGUGGUUAGGAUAUAGCACGUGAAUCGACCUAGAAGGAACGUCCUUAC | 0.0333 | 0.03 |  |  | 
GAUAGUGAUCCGGGUUACAUGAGGAUCACCCAUGUUACAAAUAGAAGGUCAGAACAAAAUUGAAAGAAGGAUAUAUUUUCAUUG | 0.0441 | 0.0396 |  |  | 
CGCGCUGAAGGAUAUGCAUUGGACUACAUGAGGAUCACCCAUGUCCCGUCUUGUGGACCCGCAGAAGGUCACUACC | 0.00925 | 0.012 |  |  | 
GGACCAAGGAGGGAGGAUAUCACAUACAAAACAUGAGGAUCACCCAUGUAGAAGAGACAAGAUACAGAGAAGGCCCAGAAAUAAAA |  |  | 0.014 | 0.00927 | 
AAAACGGGUUAGAAGGGCAAUUUUGAUGACAGUGCAGGAUAUAACUUGUGUCCGAAUAUGGACAUGAGGAUCACCCAUGUUAGU |  |  | 0.468 | 0.185 | 
UACCUUAUGGAGAAGGCACGUCUCAGAGGAGCAACAUGAGGAUCACCCAUGUACCUGGGCUGAAGUGAGGAUAUCCAAAUCCCA |  |  | 0.0144 | 0.00718 | 
AAUGACGCGAAGAAGGACUGAUACCAGCUAAAAGUAGGAUAUUCUGAACGUGGACGGUUUACAUGAGGAUCACCCAUGUAUGAA | 0.00929 | 0.00901 |  |  | 
CGACACCAGGCAAUCCAUCACCCGGCUGAUACCAGCUCUUUUGGAAGCCCUUGGCAGCAGAGAACAUGAGGAUCACCCAUGUCAG |  |  |  |  | apparent Kd (designed as: OFF switch for theophylline, no ligand): 0.0146 µM; apparent Kd (ligand present: theophylline, designed as: OFF switch for theophylline): 0.0212 µM
UAACCGUGAGGAUAUACAUGAGGAUCACCCAUGUGGUUUUGCUGCGCACAUACUUUAUGUAGAAGGCACAACUG | 0.05 | 0.0599 |  |  | 
